Assay results pooled from the literature.
Protocols differ between the studies behind these lines.
Target: Mitogen-activated protein kinase kinase kinase kinase 3 (MAP4K3, Homo sapiens, UniProt Q8IVH8)
One construct used (Q8IVH8 1-894): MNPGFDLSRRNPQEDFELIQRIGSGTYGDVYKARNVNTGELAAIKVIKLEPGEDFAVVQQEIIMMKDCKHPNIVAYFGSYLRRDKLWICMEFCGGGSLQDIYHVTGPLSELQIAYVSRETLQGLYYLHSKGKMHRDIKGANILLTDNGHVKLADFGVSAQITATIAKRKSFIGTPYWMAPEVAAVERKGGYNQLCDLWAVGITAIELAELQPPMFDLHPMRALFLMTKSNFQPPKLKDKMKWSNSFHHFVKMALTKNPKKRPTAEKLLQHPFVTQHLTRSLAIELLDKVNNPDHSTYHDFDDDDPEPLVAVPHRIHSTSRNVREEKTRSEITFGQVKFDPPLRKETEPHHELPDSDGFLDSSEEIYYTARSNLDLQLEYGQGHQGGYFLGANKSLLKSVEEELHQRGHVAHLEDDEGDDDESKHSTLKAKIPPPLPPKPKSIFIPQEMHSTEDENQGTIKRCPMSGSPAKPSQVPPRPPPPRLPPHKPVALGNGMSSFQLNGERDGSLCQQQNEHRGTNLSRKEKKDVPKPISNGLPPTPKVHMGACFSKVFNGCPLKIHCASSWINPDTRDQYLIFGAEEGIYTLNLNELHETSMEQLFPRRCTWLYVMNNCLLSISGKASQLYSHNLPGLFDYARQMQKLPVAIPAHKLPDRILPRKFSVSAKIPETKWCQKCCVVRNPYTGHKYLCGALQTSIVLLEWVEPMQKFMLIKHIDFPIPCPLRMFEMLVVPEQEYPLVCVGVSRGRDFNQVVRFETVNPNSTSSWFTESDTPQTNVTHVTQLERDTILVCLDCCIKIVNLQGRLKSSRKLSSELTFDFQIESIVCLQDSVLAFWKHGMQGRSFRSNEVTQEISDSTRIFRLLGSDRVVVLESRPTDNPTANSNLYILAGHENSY

COc1ncc2cc3ccccc3nc2c1C#N
remaining binding (cell-free assay, competition with immobilised ligand; 5 µM): 100%

O=C(c1ccc(Nc2ncc(Cl)c(-c3cc4ccccc4s3)n2)cc1)N1CCC(N2CCCC2)CC1
remaining binding (binding, competition with immobilised ligand; 1 µM): 40%

c1cnn2ncc(-c3ccnc(N4CCC45COC5)n3)c2c1
remaining binding (binding; 1 µM): 88%

O=C(NCC1CCOCC1)c1n[nH]cc1NC(=O)c1c(F)cccc1F
remaining binding (binding, competition with immobilised ligand; 1 µM): 82%

CN(C)c1ncc(F)c(-c2cnn3ncccc23)n1
remaining binding (binding; 1 µM): 100%

O=C(c1ccc(Nc2nccc(-c3cc4ccccc4s3)n2)cc1)N1CCC(N2CCCC2)CC1
remaining binding (binding, competition with immobilised ligand; 1 µM): 93%

Nc1c(C(=O)NCc2ccc(C(=O)NCCCC3CCCCC3)cc2)cnn1-c1ccccc1
remaining binding (cell-free assay, competition with immobilised ligand; 0.1 µM): 100%

FC(F)(F)Oc1cccc(-c2cnc3ccc(-c4ccncc4)nn23)c1
remaining binding (cell-free assay, competition with immobilised ligand; 5 µM): 86%

COc1ccnn2ncc(-c3ccnc(N(C)C)n3)c12
remaining binding (binding; 1 µM): 100%

c1cncc(-c2cccc(Nc3nccc(NC4CCCCC4)n3)c2)c1
remaining binding (binding, competition with immobilised ligand; 10 µM): 83%

O=C(Nc1cccnn1)N1CC(C/C=C/c2cncc(Oc3ccc(C(F)(F)F)cn3)n2)C1
remaining binding (cell-free assay, competition with immobilised ligand; 1 µM): 100%

CN(C)c1nccc(-c2cnc3ncccn23)n1
remaining binding (binding; 1 µM): 100%

NS(=O)(=O)c1cc(NC(=O)Cc2ccccc2)ccc1Oc1cccc(Cl)c1
remaining binding (cell-free assay, competition with immobilised ligand; 1 µM): 100%

N[C@@H]1CCN(c2nccc(-c3cnn4ncccc34)n2)C1
remaining binding (binding; 1 µM): 76%

O=C(N1CCS(=O)(=O)CC1)N1C[C@H](c2ccc(OC(F)(F)F)cc2)C[C@H](c2nc(C3CC3)no2)C1
remaining binding (cell-free assay, competition with immobilised ligand; 1 µM): 100%

O=C(c1ccc(Nc2ncc(Cl)c(-c3ccc(Cl)s3)n2)cc1)N1CCC(N2CCCC2)CC1
remaining binding (binding, competition with immobilised ligand; 1 µM): 50%

CN([C@@H]1CCc2c(CC(=O)O)c3cc(S(C)(=O)=O)ccc3n2C1)S(=O)(=O)c1ccc(F)cc1
remaining binding (cell-free assay, competition with immobilised ligand; 1 µM): 100%

COc1cnc(Nc2cccc(S(N)(=O)=O)c2)nc1N1CCN(c2ccccc2)CC1
remaining binding (binding, competition with immobilised ligand; 1 µM): 98%

CN(CCCC(F)(F)F)c1nccc(-c2cnn3ncccc23)n1
remaining binding (binding; 1 µM): 100%

O=C(O)c1cc(-c2ccc(C3CCNCC3)cc2)c2ccc(-c3ccc(C(F)(F)F)cc3)cc2c1
remaining binding (cell-free assay, competition with immobilised ligand; 1 µM): 100%
